Screening results (PubChem BioAssay)
SENP8 block-1: blocks the human protease SENP8 | Q96LD8 | purified SENP8, Z-RLRGG-aminoluciferin cleavage, luminescence | inhibition, % at 10 µM | 1.2% of 330,000 active | AID 2540; in the data active = inhibition above about 50%
SENP1 FRET inh: SENP1 (human) catalytic domain inhibition; inhibition, % at 10 µM; recombinant SENP1 catalytic domain, CyPet-SUMO1-YPet FRET cleavage; Q9P0U3; 0.21% of 360,000 active;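 active = inhibition at least 30% at 10 µM, raw YFP signal under a set limit, fluorescence ratio 0.5 to 1.5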
Target sequence (Q9P0U3 419-644 limits assumed): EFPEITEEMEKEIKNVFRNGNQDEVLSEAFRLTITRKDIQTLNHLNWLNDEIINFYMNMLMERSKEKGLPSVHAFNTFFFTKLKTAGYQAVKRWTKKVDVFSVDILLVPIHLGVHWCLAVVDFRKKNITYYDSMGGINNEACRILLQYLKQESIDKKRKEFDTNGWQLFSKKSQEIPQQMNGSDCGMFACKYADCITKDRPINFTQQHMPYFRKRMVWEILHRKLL
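Assay system – human recombinant His6-tagged SENP1 catalytic domain enzyme · Input – SENP1 enzyme, 20 pM final · Buffer or medium – Tris pH 8 buffer plus EDTA, NaCl, BME, BSA, NP40, catalase · Schedule – 50 min reaction at room temperature · Technique – FRET read of cyan and yellow fluorescence · Control set – no-enzyme wells low, DMSO-plus-enzyme wells high control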
SENP7 inh: inhibitors of human SENP7 protease | Q9BQF6 | recombinant SENP7, Z-RLRGG-aminoluciferin luminescence, 40 min | inhibition, % at 5 µM | 1.5% of 330,000 active;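 active = inhibition above about 50% at the single test dose, limit read from the data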
Target sequence (Q9BQF6 706-1050 limits assumed): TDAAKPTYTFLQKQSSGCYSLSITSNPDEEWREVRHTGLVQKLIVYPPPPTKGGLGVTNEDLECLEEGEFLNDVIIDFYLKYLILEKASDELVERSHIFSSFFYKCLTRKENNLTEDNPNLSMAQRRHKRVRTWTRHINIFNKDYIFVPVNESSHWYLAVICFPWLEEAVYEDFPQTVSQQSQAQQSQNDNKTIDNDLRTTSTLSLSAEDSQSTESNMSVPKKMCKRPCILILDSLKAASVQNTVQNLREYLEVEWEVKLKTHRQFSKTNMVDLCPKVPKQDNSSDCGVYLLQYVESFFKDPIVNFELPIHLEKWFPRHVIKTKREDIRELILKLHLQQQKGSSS
SENP6 inh: blocks the human protease SENP6; inhibition, % at 10 µM; 1.8% of 330,000 active; Recombinant SENP6 catalytic domain, aminoluciferin luminescence; AID 2599; Q9GZR1;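 active = inhibition above about 50% at the single tested dose, limit read from the data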
SENP8 block-2: SENP8 (human) protease inhibition. Q96LD8. recombinant SENP8, Nedd8 substrate fluorescence. inhibition, % at 20 µM. 0.64% of 360,000 active. AID 602440; in the data active = inhibition mostly above about 40%, no sharp cut-off; inactive = mostly below about 27%
Apaf-1 inh: blocks human Apaf-1 apoptosome activity | O14727 | reconstituted apoptosome caspase-3 activity, DEVD-Rh110 fluorescence | inhibition, % at 20 µM | 0.71% of 330,000 active | AID 489030; active = inhibition of at least 40% at 20 µM
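Material: reconstituted apoptosome with Apaf-1, cytochrome c, caspase-9, procaspase-3, dATP; medium: pH 7.5 Hepes buffer with CHAPS, BSA, DTT; also added: cytochrome c and DEVD-Rh110 substrate; timing: 30 min plus 50 min, RT; signal: Rh110 fluorescence intensity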
Apaf-1 inh conf2: confirmation of Apaf-1 inhibitors. shares compounds with Apaf-1 inh. reconstituted apoptosome, caspase-3 DEVD-Rh110 fluorescence. inhibition, % at 20 µM. 25% of 1,800 active. AID 504614;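 active = mean inhibition of at least 40% at 20 µM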
Rh110 interf inh: Rh110 signal interference in Apaf-1 inhibitor counter-screen; shares compounds with Apaf-1 inh; Rh110 fluorescence interference, quenched caspase reaction; activation (fluorescence interference), % at 20 µM; 1,800 tested, under 10 active;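 active = signal rise of 40% or more at 20 µM, treated as a fluorescence artifact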
Apaf1 inh interf: shows fluorescence interference in the Apaf-1 inhibitor assay format. 460 tested, under 10 active. shares compounds with Apaf-1 inh. IC50, µM. fluorescence interference counterscreen, Apaf-1 assay format; call rule not given here
Large screens that a line does not name were inactive (follow-up assays come after a bar, where shown). Shown are actives, neighbours in structure and some others; about 2.9% of the full set was active somewhere.

CN1CCN(c2cc3c(c4c2[nH]c2ccccc24)C(=O)CC(C)(C)C3)CC1	Apaf-1 inh 50 | Apaf-1 inh conf2 inactive | Rh110 interf inh inactive
Cc1cc(N2CCN(c3ccc([N+](=O)[O-])c4cccnc34)CC2)c2ccccc2n1	Apaf-1 inh 60 | Apaf-1 inh conf2 47 | Rh110 interf inh inactive | Apaf1 inh interf inactive
CCN(CC)CCCNc1ccc(-c2nnc(-c3ccc(OCC(C)C)cc3)o2)cn1	Apaf-1 inh 41.4 | Apaf-1 inh conf2 inactive | Rh110 interf inh inactive
CCN(C(=O)c1coc(=O)c(Br)c1)c1ccc2c(c1)OCO2	Apaf-1 inh 59 | Apaf-1 inh conf2 inactive | Rh110 interf inh inactive
CCOc1cccc(N2CCN(CCNC(=O)Nc3ccc(C)cc3)CC2)c1C	none
COc1cc(OC)cc(-c2nc(-c3cccs3)no2)c1	none
COc1ccc(-c2sc3cc(OC)ccc3c2-c2ccc(OCCN3CCOCC3)cc2)cc1	none (no result: SENP8 block-1, SENP6 inh)
Cc1[nH]n(-c2ccccc2)c(=O)c1C(=O)c1ccccc1	Apaf-1 inh 61.0 | Apaf-1 inh conf2 inactive | Rh110 interf inh inactive
COc1cc(-c2nc(-c3ccccn3)no2)cc(OC)c1OC	none
C[C@]12c3[nH]c4cc(-c5ccco5)ccc4c3CCN1C(=O)[C@@H](CC(=O)NCCN1CCOCC1)C[C@@H]2C(=O)N1CCOCC1	none (no result: SENP8 block-1, SENP6 inh)
COc1ccc2cc1Oc1ccc(cc1)C[C@H]1c3c(cc4c(c3Oc3cc5c(cc3OC)CCN(C)[C@@H]5C2)OCO4)CCN1C	Apaf-1 inh 49.2 | Apaf-1 inh conf2 inactive | Rh110 interf inh inactive
COc1cccc(-c2c(C(=O)N/N=C(\C)COc3ccccc3)nnn2-c2nonc2N)c1	none
CN[C@H]1CC[C@@H](c2ccc(Cl)c(Cl)c2)c2ccccc21	Apaf-1 inh 54.0 | Apaf-1 inh conf2 inactive | Rh110 interf inh inactive
COc1ccc(Cl)cc1NC(=O)COC(=O)C1=NNC(=O)CC1	none
CN(C)C(CNc1ncccn1)c1ccccc1 (stereo unspecified)	none
Cc1ccc2c(c1)C(=O)C(=O)N2Cc1ccc(Cl)cc1	Apaf-1 inh 40.0 | Apaf-1 inh conf2 inactive | Rh110 interf inh inactive
O=C(NCCc1ccccc1)c1ccc2nc(-c3ccco3)c(-c3ccco3)nc2c1	Apaf-1 inh 45.8 | Apaf-1 inh conf2 inactive | Rh110 interf inh inactive
O=C(/C=C/c1ccccc1)NCCOc1ccccc1	none
OC(c1ccccc1)c1nc(-c2cccs2)cs1 (stereo unspecified)	none (no result: SENP8 block-1, SENP7 inh, SENP6 inh, Apaf-1 inh)
CCCCCCCCCCOC(=O)Cn1c(COc2ccc(Cl)cc2)[n+](C)c2ccccc21	Apaf-1 inh 85 | Apaf-1 inh conf2 90 | Rh110 interf inh inactive | Apaf1 inh interf inactive
O=C(CCC1CCN(Cc2nccs2)CC1)Nc1ccccc1	none (no result: SENP8 block-1, SENP7 inh, SENP6 inh, Apaf-1 inh)
N/C(Cc1cccc2ccccc12)=N\OC(=O)c1cccs1	none
CCCCCCCCCCOC(=O)Cn1c(COc2ccccc2C)[n+](C)c2ccccc21	Apaf-1 inh 81 | Apaf-1 inh conf2 83 | Rh110 interf inh inactive | Apaf1 inh interf inactive
Cc1c(Cl)ccc2c(C(O)CBr)cc(-c3ccccc3)nc12 (stereo unspecified)	none (no result: SENP8 block-1, SENP7 inh, SENP6 inh, Apaf-1 inh)
C=CCNC(C(=O)Nc1cccc(OC)c1)c1ccccc1 (stereo unspecified)	Apaf-1 inh 42.9 | Apaf-1 inh conf2 inactive | Rh110 interf inh inactive
COCCN(Cc1ccccc1)C(=O)c1ccc(C(=O)c2ccccc2)cc1	none
COc1cc(NC(=O)C2(C)CCCN2C(=O)C(C)C)cc(OC)c1OC (stereo unspecified)	none (no result: SENP8 block-1, SENP7 inh, SENP6 inh, Apaf-1 inh)
CN1/C(=C\C(=O)COC(=O)c2ccc([N+](=O)[O-])o2)C(C)(C)c2ccccc21	Apaf-1 inh 56.2 | Apaf-1 inh conf2 inactive | Rh110 interf inh inactive
O=C(NNc1c(Cl)cccc1Cl)c1cccs1	none
CN(C)C(=O)c1ccc(Cc2cn(C)c3ccccc23)nc1	none (no result: SENP8 block-1, SENP7 inh, SENP6 inh, Apaf-1 inh)
COc1ccccc1CNC(=O)CN1C(=O)NC(c2ccccc2)(c2ccc(C)c(C)c2)C1=O (stereo unspecified)	Apaf-1 inh 66 | Apaf-1 inh conf2 inactive | Rh110 interf inh inactive
CCSc1ccc2c(c1)N(CCCN1CCN(C)CC1)c1ccccc1S2	Apaf-1 inh 57 | Apaf-1 inh conf2 inactive | Rh110 interf inh inactive
OC(CNCC1CCCO1)Cn1c2ccc(Cl)cc2c2cc(Cl)ccc21 (stereo unspecified)	Apaf-1 inh 43 | Apaf-1 inh conf2 inactive | Rh110 interf inh inactive
COc1ccc(/C(N)=N/OC(=O)c2cccs2)cc1OC	none
CC1=CN2C(c3cccc([N+](=O)[O-])c3)=NON(c3ccc(C)cn3)C2C=C1 (stereo unspecified)	none (no result: SENP8 block-1, SENP7 inh, SENP6 inh, Apaf-1 inh)
NS(=O)(=O)c1ccc(CNC(=O)c2ccncc2)cc1	none
CCC(C)Sc1ccc(-c2nc3cnccn3c2NC2CCCCC2)cc1 (stereo unspecified)	Apaf-1 inh 45 | Apaf-1 inh conf2 inactive | Rh110 interf inh inactive
COc1ccc(C(CNC(=O)c2cccn2C)N2CCOCC2)cc1 (stereo unspecified)	Apaf-1 inh 47 | Apaf-1 inh conf2 inactive | Rh110 interf inh inactive
CN1CCN(CCCN2c3ccccc3Sc3ccc(Cl)cc32)CC1	Apaf-1 inh 57 | Apaf-1 inh conf2 inactive | Rh110 interf inh inactive
CNc1ncnc2c1ncn2[C@H]1CN(Cc2cccc3ccccc23)C[C@@H](CO)O1	none (no result: SENP8 block-1, SENP7 inh, SENP6 inh, Apaf-1 inh)
COc1ccc(-n2c(N)c(C(=O)Nc3c(C)n(C)n(-c4ccccc4)c3=O)c3nc4ccccc4nc32)cc1	none
CCCCNc1c(-c2ccc(OC)c(SC3CCCCC3)c2)nc2cnccn12	none
C=CCn1c(SCC(=O)NCCc2ccccc2)nnc1C1CC1	Apaf-1 inh 42 | Apaf-1 inh conf2 inactive | Rh110 interf inh inactive
CNc1cc(-c2cccc(C(=O)N3CCOCC3)c2)ncn1	none (no result: SENP8 block-1, SENP7 inh, SENP6 inh, Apaf-1 inh)
CN(C)c1cccc2cccc(N(C)C)c12	Apaf-1 inh 89 | Apaf-1 inh conf2 inactive | Rh110 interf inh inactive
Cc1cc2cc(CNC(=O)c3ccc(S(=O)(=O)N(C)C)cc3)ccc2n1C	Apaf-1 inh 45 | Apaf-1 inh conf2 inactive | Rh110 interf inh inactive
Cc1ccc(NC(=O)c2ncn(CC(=O)N[C@H](CO)Cc3c[nH]c4ccccc34)n2)cc1C	Apaf-1 inh 74 (no result: SENP8 block-1, SENP6 inh) | Apaf-1 inh conf2 inactive | Rh110 interf inh inactive
CC1=C(C(=O)N(C(C)C)C(C)C)CC(CC(=O)NC2CCCC2)C(=O)N1CCC1=CCCCC1 (stereo unspecified)	none (no result: SENP8 block-1, SENP7 inh, SENP6 inh, Apaf-1 inh)
